Experiments:
Brain [1] = assay: Drug uptake in brain of Rowett rat orthotopically xenografted with human U87 cells at 20 mg/kg/day for 3 days by LC-MS/MS analysis in presence of elacridar; format: ADME, organism-based, U-87MG ATCC; details: in vivo, 72 h
Procedure, shortened: (§1)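 U87-EGFR orthotopic rat xenografts (3 weeks' tumor growth) received oral erlotinib in 0.5% methylcellulose daily for 3 days. Elacridar 10 mg/kg was given intravenously via the jugular vein 30 minutes before each erlotinib dose. Sacrifice was 30 minutes after the last dose, followed by saline perfusion. Tumor core, rim and contralateral brain were dissected and analyzed by LC-MS/MS; n = 4 per group, mean ± S.D.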

[2] = Ratio of steady state drug level in brain to plasma in MDR1A/B FVB mouse at 0.6 mg/h/kg, ip administered as infusion after 48 hrs by LC-MS/MS analysis; format: ADME, organism-based; details: read-out: BPR
Procedure, shortened: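 Male FVB Mdr1a/b−/− mice, 8–10 weeks, n = 4. Erlotinib given by constant i.p. infusion at 0.6 mg/h/kg for 48 h to steady state. Brain and plasma by LC-MS/MS after homogenizing brain in 3 volumes 5% BSA/PBS; brain values corrected for residual vascular blood (plasma space 1.4% of brain). Mean ± S.D.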

Brain [3] = assay: Drug uptake in brain of Rowett rat orthotopically xenografted with human U87 cells at 20 mg/kg/day for 3 days by LC-MS/MS analysis in presence of elacridar relative to elacridar non-treated control; format: ADME, organism-based, U-87MG ATCC; details: in vivo, 72 h
Procedure, shortened: (§2)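 U87 cells (wild-type EGFR-transfected) inoculated into right frontal brain of anesthetized rats, 2.5 × 10^5 cells; tumor grown 3 weeks. Erlotinib 20 mg/kg/day in 0.5% methylcellulose by gavage for 3 days; elacridar 10 mg/kg i.v. into jugular vein 30 min before each dose. Sacrifice 30 min after last dose, saline perfusion, brain dissected into tumor core, rim, contralateral hemisphere; plasma and homogenate by LC-MS/MS; n = 4 per group.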

[4] = Ratio of drug level in tumor core to plasma in Rowett rat orthotopically xenografted with human U87 cells at 20 mg/kg/day for 3 days by LC-MS/MS analysis in presence of elacridar; format: ADME, organism-based, U-87MG ATCC; details: with elacridar (dose not stated); procedure, shortened: as §2
[5] = Plasma concentration at steady state in wild-type FVB mouse at 0.6 mg/h/kg, ip administered as infusion after 48 hrs by LC-MS/MS analysis; format: ADME, organism-based; details: read-out: Cpss
Procedure, shortened: (§3)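 Male FVB mice, 8–10 weeks old, n = 4 per genotype. Continuous intraperitoneal infusion for 48 hours to steady state. Plasma obtained by centrifuging blood. Brain homogenized in 3 volumes of ice-cold 5% BSA in PBS. Erlotinib measured by LC-MS/MS with tyrphostin AG1478 internal standard. Brain values corrected for residual vascular blood, taking plasma space as 1.4% of brain. Mean ± S.D.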

Nucleic Acid [6] = assay: Ratio of drug level in tumor core to tumor rim in Rowett rat orthotopically xenografted with human U87 cells at 20 mg/kg/day, po for 5 days by LC-MS/MS analysis; format: ADME, organism-based, U-87MG ATCC; set-up: route oral; details: in vivo, 120 h
Procedure, shortened: (§4)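 U87 cells (wild-type EGFR-transfected) inoculated into right frontal brain of anesthetized rats, 2.5 × 10^5 cells; tumor grown 3 weeks. Erlotinib 20 mg/kg/day in 0.5% methylcellulose by oral gavage for 5 days; sacrifice 30 min after last dose, with or without cardiac saline perfusion; tissue visually dissected into tumor core, rim, contralateral hemisphere; LC-MS/MS; n = 6 per group.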

[7] = Drug uptake in tumor rim of Rowett rat orthotopically xenografted with human U87 cells at 20 mg/kg/day for 3 days by LC-MS/MS analysis in presence of elacridar relative to elacridar non-treated control; format: ADME, organism-based, U-87MG ATCC; details: in vivo, 72 h; procedure, shortened: as §2
[8] = Drug uptake in tumor rim of Rowett rat orthotopically xenografted with human U87 cells at 20 mg/kg/day for 3 days by LC-MS/MS analysis in presence of elacridar; format: ADME, organism-based, U-87MG ATCC; details: in vivo, 72 h; procedure, shortened: as §1
[9] = Drug uptake in tumor core of Rowett rat orthotopically xenografted with human U87 cells at 20 mg/kg/day, po for 5 days by LC-MS/MS analysis; format: ADME, organism-based, U-87MG ATCC; set-up: route oral; details: read-out: Drug uptake
Procedure, shortened: (§5)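 Rats received intracerebral U87 cells overexpressing wild-type EGFR (2.5 × 10^5 cells, right frontal, stereotaxic); tumors grew for 3 weeks. Erlotinib in 0.5% methylcellulose was given by oral gavage daily for 5 days. Sacrifice was 30 minutes after the last dose, with saline cardiac perfusion in the perfused group. Tissue was visually split into tumor core, adjacent rim and contralateral hemisphere. LC-MS/MS; n = 6.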

Nucleic Acid [10] = assay: Ratio of drug level in tumor core to brain contralateral hemisphere in Rowett rat orthotopically xenografted with human U87 cells at 20 mg/kg/day, po for 5 days by LC-MS/MS analysis; format: ADME, organism-based, U-87MG ATCC; set-up: route oral; details: in vivo, 120 h; procedure, shortened: as §4
[11] = Ratio of drug level in tumor core to plasma in Rowett rat orthotopically xenografted with human U87 cells at 20 mg/kg/day, po for 5 days by LC-MS/MS analysis; format: ADME, organism-based, U-87MG ATCC; set-up: route oral; procedure, shortened: as §5
[12] = Plasma concentration at steady state in BCRP1 knock-out FVB mouse at 0.6 mg/h/kg, ip administered as infusion after 48 hrs by LC-MS/MS analysis; format: ADME, organism-based; details: read-out: Cpss; procedure, shortened: as §3
[13] = Plasma concentration at steady state in MDR1A/B knock-out FVB mouse at 0.6 mg/h/kg, ip administered as infusion after 48 hrs by LC-MS/MS analysis; format: ADME, organism-based; details: read-out: Cpss; procedure, shortened: as §3
[14] = Ratio of drug level in tumor rim to plasma in Rowett rat orthotopically xenografted with human U87 cells at 20 mg/kg/day for 3 days by LC-MS/MS analysis in presence of elacridar; format: ADME, organism-based, U-87MG ATCC; details: with elacridar (dose not stated); procedure, shortened: as §2
[15] = Drug uptake at steady state in MDR1A/B/BCRP1 knock-out FVB mouse brain at 0.6 mg/h/kg, ip administered as infusion after 48 hrs by LC-MS/MS analysis; format: ADME, organism-based; details: read-out: Drug uptake; procedure, shortened: as §3
[16] = Ratio of drug level in tumor rim to plasma in Rowett rat orthotopically xenografted with human U87 cells at 20 mg/kg/day, po for 5 days by LC-MS/MS analysis; format: ADME, organism-based, U-87MG ATCC; set-up: route oral; procedure, shortened: as §5
[17] = Ratio of steady state drug level in brain to plasma in MDR1A/B/BCRP1 FVB mouse at 0.6 mg/h/kg, ip administered as infusion after 48 hrs by LC-MS/MS analysis; format: ADME, organism-based; details: read-out: BPR; procedure, shortened: as §3
[18] = Drug uptake in brain of Rowett rat orthotopically xenografted with human U87 cells at 20 mg/kg/day, po for 5 days by LC-MS/MS analysis; format: ADME, organism-based, U-87MG ATCC; set-up: route oral; details: read-out: Drug uptake; procedure, shortened: as §5
[19] = Drug uptake at steady state in wild-type FVB mouse brain at 0.6 mg/h/kg, ip administered as infusion after 48 hrs by LC-MS/MS analysis; format: ADME, organism-based; details: read-out: Drug uptake; procedure, shortened: as §3
[20] = Ratio of drug level in brain contralateral hemisphere to plasma in Rowett rat orthotopically xenografted with human U87 cells at 20 mg/kg/day, po for 5 days by LC-MS/MS analysis; format: ADME, organism-based, U-87MG ATCC; set-up: route oral; details: read-out: BPR; procedure, shortened: as §4
[21] = Drug uptake at steady state in BCRP1 knock-out FVB mouse brain at 0.6 mg/h/kg, ip administered as infusion after 48 hrs by LC-MS/MS analysis; format: ADME, organism-based; details: read-out: Drug uptake; procedure, shortened: as §3
[22] = Drug uptake at steady state in MDR1A/B knock-out FVB mouse brain at 0.6 mg/h/kg, ip administered as infusion after 48 hrs by LC-MS/MS analysis; format: ADME, organism-based; details: read-out: Drug uptake; procedure, shortened: as §3
[23] = Ratio of steady state drug level in brain to plasma in BCRP1 FVB mouse at 0.6 mg/h/kg, ip administered as infusion after 48 hrs by LC-MS/MS analysis; format: ADME, organism-based; details: read-out: BPR; procedure, shortened: as §3
[24] = Drug uptake in tumor core of Rowett rat orthotopically xenografted with human U87 cells at 20 mg/kg/day for 3 days by LC-MS/MS analysis in presence of elacridar relative to elacridar non-treated control; format: ADME, organism-based, U-87MG ATCC; details: in vivo, 72 h; procedure, shortened: as §2
[25] = Ratio of steady state drug level in brain to plasma in wild-type FVB mouse at 0.6 mg/h/kg, ip administered as infusion after 48 hrs by LC-MS/MS analysis; format: ADME, organism-based; details: read-out: BPR; procedure, shortened: as §3
[26] = Drug uptake in tumor rim of Rowett rat orthotopically xenografted with human U87 cells at 20 mg/kg/day, po for 5 days by LC-MS/MS analysis; format: ADME, organism-based, U-87MG ATCC; set-up: route oral; details: read-out: Drug uptake; procedure, shortened: as §5
[27] = Plasma concentration at steady state in MDR1A/B/BCRP1 knock-out FVB mouse at 0.6 mg/h/kg, ip administered as infusion after 48 hrs by LC-MS/MS analysis; format: ADME, organism-based; details: read-out: Cpss; procedure, shortened: as §3
[28] = Ratio of drug level in brain contralateral hemisphere to plasma in Rowett rat orthotopically xenografted with human U87 cells at 20 mg/kg/day for 3 days by LC-MS/MS analysis in presence of elacridar; format: ADME, organism-based, U-87MG ATCC; details: with elacridar (dose not stated), read-out: BPR; procedure, shortened: as §2
[29] = Half life in mouse; format: ADME, organism-based; details: in vivo
[30] = Drug uptake in tumor core of Rowett rat orthotopically xenografted with human U87 cells at 20 mg/kg/day for 3 days by LC-MS/MS analysis in presence of elacridar; format: ADME, organism-based, U-87MG ATCC; details: in vivo, 72 h; procedure, shortened: as §1

For `C#Cc1cccc(Nc2ncnc3cc(OCCOC)c(OCCOC)cc23)c1.Cl` [ERLOTINIB HYDROCHLORIDE], the Drug uptake (Brain [1]) was “Active”, the Kp at 48 h [2] was 0.09 and the “fold change (FC)” value (Brain [3]) was 12. It also gave a Kp at 72 h [4] of 1, a concentration at 48 h [5] of 72 ng/mL and a Ratio (Nucleic Acid [6]) of 4.7. For the same compound, the “fold change (FC)” value [7] was 12, the Drug uptake [8] was “Active” and the concentration at 120 h [9] was 1830 ng/g. For the same compound, the Ratio (Nucleic Acid [10]) was 5, the Kp at 120 h [11] was 0.51 and the concentration at 48 h [12] was 71 ng/mL. The concentration at 48 h [13] was 81 ng/mL, the Kp at 72 h [14] was 1 and the concentration at 48 h [15] was 34 ng/g. It also gave a Kp at 120 h [16] of 0.1, a Kp at 48 h [17] of 0.62 and a concentration at 120 h [18] of 370 ng/g. For the same compound, the concentration at 48 h [19] was 4.3 ng/g, the Kp at 120 h [20] was 0.09 and the concentration at 48 h [21] was 4.9 ng/g. For the same compound, the concentration at 48 h [22] was 12 ng/g, the Kp at 48 h [23] was 0.07 and the “fold change (FC)” value [24] was 4. For the same compound, the Kp at 48 h [25] was 0.02, the concentration at 120 h [26] was 390 ng/g and the concentration at 48 h [27] was 99 ng/mL. The Kp at 72 h [28] was 1, the half-life [29] was 1 h and the Drug uptake [30] was “Active”.

— ChEMBL document CHEMBL3526026, “Function of the blood-brain barrier and restriction of drug delivery to invasive glioma cells: findings in an orthotopic rat xenograft model of glioma” (Drug Metab Dispos, 2013)
